Compound activity (PubChem)
SR-BI uptake up – enhances SR-BI lipid uptake from DiI-HDL; activation, % at 12.5 µM; hit rate 0.096% among 320,000; AID 504775; CHO ldlA[mSR-BI] cells, DiI-HDL uptake fluorescence, 3 h; 100 = double the neutral-control signal;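 active = mean replicate activation of at least 60% and every replicate at or above 60%; inconclusive = mean or all-replicate condition met, but not both; inactive = mean below 60% and not all replicates reaching 60%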;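 also: 0% = median plate neutral-control signal and 100% = twice that signal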
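Test system: SR-BI-overexpressing, LDLR-lacking CHO cells. Measured by: DiI fluorescence, bottom read. Medium: Ham's F12 with 0.5% BSA, HEPES 25 mM, pH 7.4. Timing: 3 h uptake period with compound, 37 °C.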
Ecoli rRNA inh – inhibits bacterial ribosomal RNA function over humanized ribosomes. E. coli WT GFP vs humanized-ribosome RFP mutants, fluorescence, 24 h; hits give low values; DMSO median 0, no signal -100. GFP signal change (wild-type ribosome), % (concentration not given with the values). hit rate 1.6% among 350,000. AID 720706;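 active = significant combined selectivity score with lowered wild-type GFP, culture density cut under 30%, mutant RFP and density less affected; inactive = any of these conditions unmet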
SR-BI HDL uptake – blocks mouse SR-BI lipid uptake from DiI-HDL. Q61009. ldlA[mSR-BI] CHO cells, DiI-HDL uptake fluorescence, 3 h. inhibition, % at 12.5 µM. hit rate 0.96% among 320,000. AID 488896;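 active = mean replicate inhibition of at least 70% and a set share of replicates each scoring 70 or more; inconclusive = meets just one of the two criteria; inactive = fails both criteria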;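 also: 0% = median of neutral control wells and 100% = median of positive control wells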
Target sequence (Q61009 whole entry, looked up): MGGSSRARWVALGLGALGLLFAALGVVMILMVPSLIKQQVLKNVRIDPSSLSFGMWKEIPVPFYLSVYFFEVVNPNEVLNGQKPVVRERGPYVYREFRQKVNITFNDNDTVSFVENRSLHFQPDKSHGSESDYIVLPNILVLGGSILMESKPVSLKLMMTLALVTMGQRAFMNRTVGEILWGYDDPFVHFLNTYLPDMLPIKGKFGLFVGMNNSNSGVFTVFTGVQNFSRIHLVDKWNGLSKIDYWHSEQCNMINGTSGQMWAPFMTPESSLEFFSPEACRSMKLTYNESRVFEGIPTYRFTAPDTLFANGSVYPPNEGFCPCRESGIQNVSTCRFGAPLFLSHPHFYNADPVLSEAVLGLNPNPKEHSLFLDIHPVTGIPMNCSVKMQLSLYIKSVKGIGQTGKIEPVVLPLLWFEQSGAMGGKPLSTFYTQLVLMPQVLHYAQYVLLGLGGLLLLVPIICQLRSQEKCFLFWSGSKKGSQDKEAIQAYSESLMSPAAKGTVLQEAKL
PvdQ acylase – P. aeruginosa PvdQ acylase inhibition | inhibition, % at 10 µM | AID 488965 | hit rate 0.063% among 340,000 | purified PvdQ acylase, fluorescence plate reader; in the data active = inhibition above about 30%, passing the limit was not always enough; inconclusive = no clear call, values can overlap the other calls;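 also: 0% = vehicle neutral wells and 100% = reference inhibitor wells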
dFosB act – activators of mouse delta FosB homodimer; P13346; purified delta FosB, TAMRA-CDK5 oligo fluorescence polarization; percent of positive-control signal above neutral wells; activation, % at 25 µM; hit rate 0.99% among 340,000; AID 493131;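 active = mean activation above about 17%, with every replicate also reaching it, limit read from the data, passing the limit was not always enough; inconclusive = only one of the two conditions met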
Xi reactivation – X-chromosome reactivation activator | activation, % at 7.58 µM | hit rate 0.055% among 360,000 | AID 743238 | XiGFP mouse fibroblasts, % GFP-positive cells imaging, 3 d; cells co-treated with 5-aza-dC sensitizer; scaled so ellipticine positive control = 100%;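 active = mean normalized replicate activation at least 10% and every replicate at or above 10%; inconclusive = only one of the two criteria met; inactive = mean below 10% and not all replicates reach 10%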;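 also: 0% = median of on-plate neutral control wells and 100% = ellipticine 6 µM median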
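Assay system: SV40-immortalized XiGFP fibroblast cells, line 68-5-11; buffer or medium: DMEM plus 5-aza-dC sensitizer; compound: one concentration, pinned; timing: compounds 3 days, fix/stain 15 min at room temperature; benchmarks: positive control ellipticine, 6 µM final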
Numbers without * were called inactive. Rows were chosen to be rich in hits. Some 2.6% of all compounds tested hit in one or more screens of this group.

Screening Cc1ccc(NS(=O)(=O)c2cc([N+](=O)[O-])ccc2NNC(=S)Nc2cc(C)ccc2C)c(C)c1 returned SR-BI uptake up -79, SR-BI HDL uptake 79*, PvdQ acylase -7, dFosB act -1 and Xi reactivation 0.
O=S(=O)(c1cnc(Cl)c(Br)c1)N1CCc2ccccc21 was read as SR-BI uptake up 7, Ecoli rRNA inh -1, SR-BI HDL uptake -7, PvdQ acylase -8, dFosB act 0 and Xi reactivation 0.
For CN(C)S(=O)(=O)c1ccc(C(=O)Nc2ccc3c(c2)CCC3)cc1 the results were SR-BI uptake up -19, Ecoli rRNA inh -22, SR-BI HDL uptake 19, PvdQ acylase 0, dFosB act 8 and Xi reactivation 0.
Screening O=C(CNC(=O)c1ccc(F)cc1)N/N=C/c1cc(Br)ccc1OC(=O)/C=C/c1ccco1 returned Ecoli rRNA inh -28*, PvdQ acylase -6, dFosB act 14 and Xi reactivation 0.
For CCCCc1ccc(NC(=S)NCc2cccc(OC)c2)cc1 the results were SR-BI uptake up -32, Ecoli rRNA inh -12, SR-BI HDL uptake 32, PvdQ acylase 10, dFosB act -8 and Xi reactivation 0.
For CCc1ccc(NS(=O)(=O)c2ccc3[nH]cc(C(=O)N(C)Cc4ccco4)c(=O)c3c2)cc1 the results were SR-BI uptake up 7, Ecoli rRNA inh -25*, SR-BI HDL uptake -7, PvdQ acylase -4 and dFosB act -12.
For COc1ccc(-c2[nH]n(-c3ccc([N+](=O)[O-])cc3)c(=O)c2C=NCc2ccccc2)cc1 the results were SR-BI uptake up -87, Ecoli rRNA inh 8, SR-BI HDL uptake 87*, PvdQ acylase -11, dFosB act -1 and Xi reactivation 1.
For COc1ccc(OC)c(-c2csc(NC(=O)Cc3ccc(OC)c(OC)c3)n2)c1 the results were SR-BI uptake up -13, Ecoli rRNA inh -10, SR-BI HDL uptake 13, PvdQ acylase -2, dFosB act 4 and Xi reactivation 0.
CCOC(=O)C(Cc1ccc(O)c([N+](=O)[O-])c1)N1C(=O)c2ccccc2C1=O (stereo unspecified) was read as SR-BI uptake up 7, Ecoli rRNA inh -25*, SR-BI HDL uptake -7, PvdQ acylase -17, dFosB act -45 and Xi reactivation 0.
COc1ccc(C(=O)NC(=S)NCc2cccnc2)cc1OC was read as SR-BI uptake up -9, Ecoli rRNA inh -29*, SR-BI HDL uptake 9, PvdQ acylase -10, dFosB act -9 and Xi reactivation 0.
For CCn1c(SCc2nc(-c3ccc(OC)c(OC)c3)no2)nnc1-c1cccs1 the results were SR-BI uptake up -24, Ecoli rRNA inh -32*, SR-BI HDL uptake 24, PvdQ acylase -7 and dFosB act -15.
`COC(=O)C1Cc2c([nH]c3ccccc23)CN1C(C)=O` (stereo unspecified) gave SR-BI uptake up 7, Ecoli rRNA inh 3, SR-BI HDL uptake -7, PvdQ acylase 8, dFosB act 2 and Xi reactivation 0.
Screening Cc1cc(C(=O)Nc2nc3ccc(S(C)(=O)=O)cc3s2)c(C)o1 returned SR-BI uptake up -82, Ecoli rRNA inh 6, SR-BI HDL uptake 82*, PvdQ acylase -4 and dFosB act 1.
CC(C)NC(=O)N(C)C[C@@H]1Oc2cc(C3=CCCCC3)ccc2S(=O)(=O)N([C@@H](C)CO)C[C@H]1C was read as Ecoli rRNA inh -1 and Xi reactivation 0.
For CCOc1ccc2nc(NC(=O)CSc3ccc(Cl)cc3)sc2c1 the results were SR-BI uptake up -12, SR-BI HDL uptake 12, PvdQ acylase 2 and dFosB act 5.
`CS(=O)(=O)c1cccc(C(=O)Nc2cccc(S(=O)(=O)N3CCCC3)c2)c1` gave SR-BI uptake up -83, Ecoli rRNA inh 0, SR-BI HDL uptake 83*, PvdQ acylase -7, dFosB act -18 and Xi reactivation 0.
